The record followed here is ChEMBL document CHEMBL4265950, “Discovery of furyl/thienyl β-carboline derivatives as potent and selective PDE5 inhibitors with excellent vasorelaxant effect” (Eur J Med Chem, 2018).

The structures appear in SMILES notation. Some results are limits rather than exact numbers.

Broadly, the Ki is a dissociation constant, usually derived from enzyme kinetics or from competition with a known ligand. As a reminder, the IC50 is the concentration needed to halve the response being measured. In general, inhibition refers to the share of the control response that was lost under treatment. Usually EC50 stands for the midpoint of the concentration-response curve.

For data set [1], the species on record is Homo sapiens. The data set is described as follows: Selectivity ratio of Ki for PDE6 (unknown origin) to Ki for PDE5 (unknown origin).
In data set [2] the target is T1, cGMP-specific 3',5'-cyclic phosphodiesterase (Homo sapiens, UniProt O76074). The data set is described as follows: Inhibition of PDE5 (unknown origin).
Data set [3] is filed under the species Homo sapiens. The data set is described as follows: Selectivity index, ratio of IC50 for inhibition of recombinant human N-terminal GST-tagged PDE7A (122 to end residues) expressed in baculovirus infected sf9 cells to IC50 for inhibition of full length recombinant human N-terminal GST-tagged PDE5A1 expressed in baculovirus infected sf9 cells.
In data set [4] the target is High affinity cAMP-specific and IBMX-insensitive 3',5'-cyclic phosphodiesterase 8A (Homo sapiens, UniProt O60658). Briefly: Inhibition of full length recombinant human N-terminal GST-tagged PDE8A1 expressed in baculovirus infected sf9 cells using FAM-cyclic-3',5-AMP as substrate after 1 hr by fluorescence polarization assay. In short, it runs like this: (§1)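 Fluorescence polarization assay run at 25 °C for 60 min in 40 mM MOPS pH 7.5, 0.5 mM EDTA, 15 mM MgCl2, 0.15 mg/mL BSA, 1 mM DTT, 0.05% ProClin 200. Contained 15 ng/mL PDE isoform and 100 nM FAM-cGMP or FAM-cAMP according to isoform, with 1% DMSO final. Binding agent added for 1 h at 25 °C; read at […] nm. IC50 from normalized nonlinear dose-response fit.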
Sequence of High affinity cAMP-specific and IBMX-insensitive 3',5'-cyclic phosphodiesterase 8A (O60658 whole entry, canonical isoform): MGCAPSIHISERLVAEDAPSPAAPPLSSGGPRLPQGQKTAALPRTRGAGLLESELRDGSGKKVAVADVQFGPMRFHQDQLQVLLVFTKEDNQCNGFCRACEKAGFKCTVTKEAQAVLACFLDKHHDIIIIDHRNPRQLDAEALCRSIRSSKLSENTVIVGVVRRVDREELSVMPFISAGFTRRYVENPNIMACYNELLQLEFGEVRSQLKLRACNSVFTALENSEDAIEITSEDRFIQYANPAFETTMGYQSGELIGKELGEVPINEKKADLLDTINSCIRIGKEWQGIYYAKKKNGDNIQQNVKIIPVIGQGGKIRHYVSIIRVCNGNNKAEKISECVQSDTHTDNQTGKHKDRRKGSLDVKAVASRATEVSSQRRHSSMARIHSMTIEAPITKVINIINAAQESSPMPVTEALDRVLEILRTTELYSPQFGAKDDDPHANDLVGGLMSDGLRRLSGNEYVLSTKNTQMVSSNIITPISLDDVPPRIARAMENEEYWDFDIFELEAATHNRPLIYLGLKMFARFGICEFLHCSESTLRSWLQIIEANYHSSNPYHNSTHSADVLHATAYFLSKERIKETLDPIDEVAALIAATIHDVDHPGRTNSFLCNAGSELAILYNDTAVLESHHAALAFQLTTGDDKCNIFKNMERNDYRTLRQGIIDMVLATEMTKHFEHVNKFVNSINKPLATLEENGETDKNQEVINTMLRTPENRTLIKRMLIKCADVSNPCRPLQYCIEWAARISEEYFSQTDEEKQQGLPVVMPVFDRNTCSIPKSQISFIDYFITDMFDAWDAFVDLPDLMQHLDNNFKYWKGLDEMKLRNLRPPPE

For data set [5], the target named is cAMP and cAMP-inhibited cGMP 3',5'-cyclic phosphodiesterase 10A (Homo sapiens, UniProt Q9Y233). Briefly: Inhibition of recombinant human N-terminal GST-tagged PDE10A1 (2 to 789 residues) expressed in baculovirus infected sf9 cells using FAM-cyclic-3',5-AMP as substrate after 1 hr by fluorescence polarization assay. Summed up:
as §1
On the technique in general: Polarisation of emitted light reports the rotation of a fluorescent probe.

Data set [6] deals with High affinity 3',5'-cyclic-AMP phosphodiesterase 7A (Homo sapiens, UniProt Q13946). The data set is described as follows: Inhibition of recombinant human N-terminal GST-tagged PDE7A (122 to end residues) expressed in baculovirus infected sf9 cells using FAM-cyclic-3',5-AMP as substrate after 1 hr by fluorescence polarization assay. Summed up:
as §1

Data set [7] is filed under the species Homo sapiens. The data set is described as follows: Selectivity index, ratio of IC50 for inhibition of full length recombinant human N-terminal GST-tagged PDE11A4 expressed in baculovirus infected sf9 cells to IC50 for inhibition of full length recombinant human N-terminal GST-tagged PDE5A1 expressed in baculovirus infected sf9 cells.
The nature of data set [8]: Stability of the compound in PDE5 enzyme assay condition at 100 uM by HPLC analysis. Type of data set: ADME.
For data set [9], the species on record is Homo sapiens. The data set is described as follows: Selectivity index, ratio of IC50 for inhibition of full length recombinant human N-terminal GST-tagged PDE8A1 expressed in baculovirus infected sf9 cells to IC50 for inhibition of full length recombinant human N-terminal GST-tagged PDE5A1 expressed in baculovirus infected sf9 cells.
For data set [10], the target named is cGMP-dependent 3',5'-cyclic phosphodiesterase (Homo sapiens, UniProt O00408). Briefly: Inhibition of recombinant human N-terminal FLAG-tagged PDE2A (2 to 941 residues) expressed in baculovirus infected sf9 cells using FAM-cyclic-3',5-AMP as substrate after 1 hr by fluorescence polarization assay. In short, it runs like this:
as §1

The species named for data set [11] is Homo sapiens. The data set is described as follows: Selectivity index, ratio of IC50 for inhibition of full length recombinant human N-terminal GST-tagged PDE6C expressed in baculovirus infected sf9 cells to IC50 for inhibition of full length recombinant human N-terminal GST-tagged PDE5A1 expressed in baculovirus infected sf9 cells.
For data set [12], the target named is cGMP-inhibited 3',5'-cyclic phosphodiesterase 3B (Homo sapiens, UniProt Q13370). The data set is described as follows: Inhibition of recombinant human N-terminal GST-tagged PDE3B (592 to end residues) expressed in baculovirus infected sf9 cells using FAM-cyclic-3',5-AMP as substrate after 1 hr by fluorescence polarization assay. In short, it runs like this: as §1
Sequence of cGMP-inhibited 3',5'-cyclic phosphodiesterase 3B (Q13370 whole entry): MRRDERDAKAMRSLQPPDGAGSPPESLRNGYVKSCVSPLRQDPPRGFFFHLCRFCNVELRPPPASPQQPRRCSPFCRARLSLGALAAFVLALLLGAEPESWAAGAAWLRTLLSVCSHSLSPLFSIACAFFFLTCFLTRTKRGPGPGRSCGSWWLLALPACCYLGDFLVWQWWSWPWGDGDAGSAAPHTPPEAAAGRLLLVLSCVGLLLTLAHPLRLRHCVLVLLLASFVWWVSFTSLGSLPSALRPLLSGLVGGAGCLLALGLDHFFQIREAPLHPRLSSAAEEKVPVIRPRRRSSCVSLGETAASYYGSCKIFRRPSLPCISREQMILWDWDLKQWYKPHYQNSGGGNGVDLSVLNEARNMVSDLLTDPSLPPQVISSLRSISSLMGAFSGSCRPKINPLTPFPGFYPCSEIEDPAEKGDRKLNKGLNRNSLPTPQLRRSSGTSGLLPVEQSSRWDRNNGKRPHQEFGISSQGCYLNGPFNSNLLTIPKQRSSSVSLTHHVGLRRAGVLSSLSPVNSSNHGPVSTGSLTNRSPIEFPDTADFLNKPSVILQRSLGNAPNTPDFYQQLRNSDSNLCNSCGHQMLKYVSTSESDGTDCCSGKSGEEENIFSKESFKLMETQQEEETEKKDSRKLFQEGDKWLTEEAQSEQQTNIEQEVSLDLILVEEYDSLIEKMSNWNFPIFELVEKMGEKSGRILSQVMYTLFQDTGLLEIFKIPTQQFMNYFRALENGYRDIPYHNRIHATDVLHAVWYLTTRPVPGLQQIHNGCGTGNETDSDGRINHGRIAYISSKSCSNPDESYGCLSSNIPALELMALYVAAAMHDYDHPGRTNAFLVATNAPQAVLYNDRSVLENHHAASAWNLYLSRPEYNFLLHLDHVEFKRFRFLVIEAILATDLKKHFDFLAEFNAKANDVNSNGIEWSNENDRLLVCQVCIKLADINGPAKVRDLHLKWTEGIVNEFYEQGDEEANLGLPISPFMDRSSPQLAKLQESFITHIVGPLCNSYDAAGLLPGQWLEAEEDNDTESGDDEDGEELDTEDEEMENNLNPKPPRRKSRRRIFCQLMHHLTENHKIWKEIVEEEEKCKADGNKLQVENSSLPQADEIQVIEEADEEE

In data set [13] the target is Dual 3',5'-cyclic-AMP and -GMP phosphodiesterase 11A (Homo sapiens, UniProt Q9HCR9). Briefly: Inhibition of full length recombinant human N-terminal GST-tagged PDE11A4 expressed in baculovirus infected sf9 cells using FAM-cyclic-3',5-AMP as substrate after 1 hr by fluorescence polarization assay.
Sequence of Dual 3',5'-cyclic-AMP and -GMP phosphodiesterase 11A (Q9HCR9 whole entry): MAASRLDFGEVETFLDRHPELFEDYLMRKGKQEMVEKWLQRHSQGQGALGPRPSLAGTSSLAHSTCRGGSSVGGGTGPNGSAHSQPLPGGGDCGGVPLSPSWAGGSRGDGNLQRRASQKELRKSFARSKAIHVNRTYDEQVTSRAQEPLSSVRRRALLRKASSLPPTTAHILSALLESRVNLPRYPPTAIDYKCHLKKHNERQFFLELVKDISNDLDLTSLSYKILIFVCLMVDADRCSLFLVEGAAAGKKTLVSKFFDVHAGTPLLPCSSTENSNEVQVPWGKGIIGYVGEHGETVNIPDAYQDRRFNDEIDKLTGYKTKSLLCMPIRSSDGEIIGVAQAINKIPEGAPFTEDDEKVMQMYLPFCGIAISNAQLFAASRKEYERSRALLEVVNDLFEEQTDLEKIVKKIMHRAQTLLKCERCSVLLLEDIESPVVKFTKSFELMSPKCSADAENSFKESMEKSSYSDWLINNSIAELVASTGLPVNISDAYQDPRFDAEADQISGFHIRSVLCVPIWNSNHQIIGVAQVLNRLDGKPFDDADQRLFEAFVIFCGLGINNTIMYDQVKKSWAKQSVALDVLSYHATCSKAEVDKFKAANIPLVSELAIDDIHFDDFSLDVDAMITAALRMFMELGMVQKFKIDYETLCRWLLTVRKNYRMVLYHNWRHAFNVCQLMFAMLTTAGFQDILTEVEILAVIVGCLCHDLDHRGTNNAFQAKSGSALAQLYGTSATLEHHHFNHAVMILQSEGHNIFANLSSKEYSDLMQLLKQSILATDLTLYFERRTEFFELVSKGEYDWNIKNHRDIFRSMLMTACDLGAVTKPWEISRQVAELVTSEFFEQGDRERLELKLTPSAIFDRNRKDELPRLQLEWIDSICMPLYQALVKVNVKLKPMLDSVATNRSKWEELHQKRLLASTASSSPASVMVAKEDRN
Data set [14] addresses T1, cGMP-specific 3',5'-cyclic phosphodiesterase. Briefly: Inhibition of full length recombinant human N-terminal GST-tagged PDE5A1 expressed in baculovirus infected sf9 cells at 100 nM using FAM-cyclic-3',5-GMP as substrate after 1 hr by fluorescence polarization assay relative to control. In short, it runs like this: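 Single-point test at 100 nM, reported as percent inhibition. Human PDE5 at 15 ng/mL with 100 nM FAM-cGMP in MOPS pH 7.5 buffer (MgCl2, EDTA, BSA, DTT), 1% DMSO final, 60 min at 25 °C. Binding agent added for 1 h, then fluorescence polarization read at […] nm.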

Data set [15] has as its target Cone cGMP-specific 3',5'-cyclic phosphodiesterase subunit alpha' (Homo sapiens, UniProt P51160). Briefly: Inhibition of full length recombinant human N-terminal GST-tagged PDE6C expressed in baculovirus infected sf9 cells using […] as substrate after 1 hr by fluorescence polarization assay.
Data set [16] addresses cGMP-specific 3',5'-cyclic phosphodiesterase (Rattus norvegicus, UniProt O54735). The data set is described as follows: (§2) Inhibition of PDE5 in Wistar rat mesentric arteries assessed as inhibition of phenylephrine-induced contraction by measuring increase in acetylcholine-induced vasorelaxation by pressure myographic method. Summed up:
(§3)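 Third-order rat mesenteric arteries (110–150 µm), 3–4 mm unbranched segments, cannulated in PSS (pH 7.4, 95% O2/5% CO2). Equilibrated 35 min while pressure was stepped 10→60 mmHg. Checked with 120 mM KCl and acetylcholine, then constricted with 20 µM phenylephrine (norepinephrine in text) and given compounds cumulatively. Ca²⁺-free PSS set maximal dilation. Outer diameter recorded as % relaxation; EC50 from normalized nonlinear fit.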

Data set [17] deals with cGMP-specific 3',5'-cyclic phosphodiesterase (Rattus norvegicus) (UniProt O54735). The description is as §2. In short, it runs like this: as §3
The target of data set [18] is 3',5'-cyclic-AMP phosphodiesterase 4A (Homo sapiens, UniProt P27815). Briefly: Inhibition of full length recombinant human N-terminal GST-tagged PDE4A1A expressed in baculovirus infected sf9 cells using FAM-cyclic-3',5-AMP as substrate after 1 hr by fluorescence polarization assay.
The target of data set [19] is Dual specificity calcium/calmodulin-dependent 3',5'-cyclic nucleotide phosphodiesterase 1A (Homo sapiens, UniProt P54750). The data set is described as follows: Inhibition of full length recombinant human N-terminal GST-tagged PDE1A expressed in baculovirus infected sf9 cells using FAM-cyclic-3',5-AMP as substrate after 1 hr by fluorescence polarization assay. In short, it runs like this: as §1

For data set [20], the target named is High affinity cGMP-specific 3',5'-cyclic phosphodiesterase 9A (Homo sapiens, UniProt O76083). The data set is described as follows: Inhibition of full length recombinant human N-terminal GST-tagged PDE9A2 expressed in baculovirus infected sf9 cells using […] as substrate after 1 hr by fluorescence polarization assay. Summed up: as §1
The species named for data set [21] is Homo sapiens. The data set is described as follows: Selectivity index, ratio of IC50 for inhibition of full length recombinant human N-terminal GST-tagged PDE9A2 expressed in baculovirus infected sf9 cells to IC50 for inhibition of full length recombinant human N-terminal GST-tagged PDE5A1 expressed in baculovirus infected sf9 cells.
The species named for data set [22] is Homo sapiens. Briefly: Selectivity index, ratio of IC50 for inhibition of recombinant human N-terminal GST-tagged PDE10A1 (2 to 789 residues) expressed in baculovirus infected sf9 cells to IC50 for inhibition of full length recombinant human N-terminal GST-tagged PDE5A1 expressed in baculovirus infected sf9 cells.
For data set [23], the target named is T1, cGMP-specific 3',5'-cyclic phosphodiesterase. Briefly: Inhibition of full length recombinant human N-terminal GST-tagged PDE5A1 expressed in baculovirus infected sf9 cells using FAM-cyclic-3',5-GMP as substrate after 1 hr by fluorescence polarization assay.
For data set [24], the species on record is Homo sapiens. Briefly: Selectivity ratio of IC50 for PDE6 (unknown origin) to IC50 for PDE5 (unknown origin).

Sequence of cAMP and cAMP-inhibited cGMP 3',5'-cyclic phosphodiesterase 10A (Q9Y233 whole entry, the tested form may be a part): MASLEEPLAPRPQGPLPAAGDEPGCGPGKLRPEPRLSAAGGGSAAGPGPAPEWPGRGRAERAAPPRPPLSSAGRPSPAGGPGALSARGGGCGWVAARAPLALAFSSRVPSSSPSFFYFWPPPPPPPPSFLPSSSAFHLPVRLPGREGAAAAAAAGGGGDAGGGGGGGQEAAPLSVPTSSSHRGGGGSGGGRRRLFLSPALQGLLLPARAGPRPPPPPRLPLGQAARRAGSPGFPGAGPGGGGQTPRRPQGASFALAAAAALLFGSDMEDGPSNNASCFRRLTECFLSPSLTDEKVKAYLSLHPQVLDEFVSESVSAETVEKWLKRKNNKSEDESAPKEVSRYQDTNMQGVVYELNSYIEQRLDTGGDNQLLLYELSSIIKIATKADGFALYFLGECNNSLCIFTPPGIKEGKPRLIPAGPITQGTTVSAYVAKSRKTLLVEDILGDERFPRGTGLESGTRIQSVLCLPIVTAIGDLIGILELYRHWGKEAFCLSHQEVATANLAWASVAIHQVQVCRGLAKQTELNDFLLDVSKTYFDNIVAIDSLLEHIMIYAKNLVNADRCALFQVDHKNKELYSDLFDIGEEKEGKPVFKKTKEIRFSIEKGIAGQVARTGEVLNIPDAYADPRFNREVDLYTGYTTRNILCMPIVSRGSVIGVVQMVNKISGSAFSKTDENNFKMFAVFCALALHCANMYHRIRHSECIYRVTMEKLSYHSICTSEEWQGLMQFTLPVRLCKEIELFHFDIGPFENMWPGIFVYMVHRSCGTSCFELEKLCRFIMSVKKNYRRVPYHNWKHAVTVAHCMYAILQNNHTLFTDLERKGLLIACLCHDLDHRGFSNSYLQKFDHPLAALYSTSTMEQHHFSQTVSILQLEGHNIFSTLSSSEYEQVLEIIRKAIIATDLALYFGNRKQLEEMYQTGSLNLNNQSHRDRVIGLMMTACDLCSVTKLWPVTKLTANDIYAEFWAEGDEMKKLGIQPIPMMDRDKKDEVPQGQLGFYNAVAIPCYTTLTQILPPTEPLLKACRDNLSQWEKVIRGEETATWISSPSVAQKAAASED
Sequence of Cone cGMP-specific 3',5'-cyclic phosphodiesterase subunit alpha' (P51160 whole entry): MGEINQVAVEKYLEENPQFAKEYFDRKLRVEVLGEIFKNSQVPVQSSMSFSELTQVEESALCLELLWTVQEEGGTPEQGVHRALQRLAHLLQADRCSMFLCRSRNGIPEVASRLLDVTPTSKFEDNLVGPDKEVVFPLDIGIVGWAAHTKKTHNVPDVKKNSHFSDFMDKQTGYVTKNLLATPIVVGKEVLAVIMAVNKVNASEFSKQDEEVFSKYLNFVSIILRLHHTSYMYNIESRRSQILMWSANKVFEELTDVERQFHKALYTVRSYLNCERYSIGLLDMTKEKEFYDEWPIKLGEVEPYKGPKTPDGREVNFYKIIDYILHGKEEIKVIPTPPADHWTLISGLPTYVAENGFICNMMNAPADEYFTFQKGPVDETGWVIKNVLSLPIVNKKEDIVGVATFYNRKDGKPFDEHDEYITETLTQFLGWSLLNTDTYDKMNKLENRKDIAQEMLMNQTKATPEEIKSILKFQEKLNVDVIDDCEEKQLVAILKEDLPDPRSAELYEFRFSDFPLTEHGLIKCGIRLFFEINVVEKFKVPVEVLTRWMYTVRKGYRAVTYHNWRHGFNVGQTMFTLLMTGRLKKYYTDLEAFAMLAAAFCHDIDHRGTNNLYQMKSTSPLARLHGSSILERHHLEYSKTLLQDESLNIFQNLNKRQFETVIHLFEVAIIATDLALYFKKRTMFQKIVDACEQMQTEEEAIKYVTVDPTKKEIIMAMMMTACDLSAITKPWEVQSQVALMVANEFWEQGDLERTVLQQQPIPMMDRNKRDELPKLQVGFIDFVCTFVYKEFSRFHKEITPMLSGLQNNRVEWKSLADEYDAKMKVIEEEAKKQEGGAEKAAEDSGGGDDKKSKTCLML

With `CN1CCN(C(=O)c2ccc(-c3ccc(C(=O)N4CCc5c([nH]c6ccccc56)C4c4ccc5c(c4)OCO5)o3)cc2)CC1` (racemic), the Ratio Ki in data set [1] worked out at 187. Also, in [2], the affinity corresponds to a Ki of 8 nM.
On to `CCc1ccc([C@@H]2c3[nH]c4ccccc4c3C[C@@H]3C(=O)N(C)CC(=O)N23)s1`, for which the Ratio IC50 in data set [3] is > 1000; in [7] it was 70; in data set [9], > 1000; in data set [11], > 258; in data set [21], > 1000; in data set [22], > 1000. In addition, the IC50 in data set [4] is > 4000 nM; in data set [5], > 4000 nM; in data set [6], > 4000 nM; in data set [10], > 20000 nM; in [12], > 20000 nM; in data set [13] it was 272 nM. For the same compound, the IC50 was > 1000 nM in data set [15]; > 10000 nM in data set [18]; > 20000 nM in data set [19]; > 4000 nM in data set [20]; 3.87 nM in data set [23]. In addition, in data set [8], the Stability result was “Stable”. In data set [14], the inhibition turned out to be 97.8%. The EC50 in data set [16] came out at 30 nM. Further, in data set [17], the percent relaxation entry is “Dose-dependent effect”.
Regarding `CCc1ccc(C2c3[nH]c4ccccc4c(=O)c3CN2c2ncc(-c3ccccn3)cn2)s1` (centres undefined), the Ratio IC50 in data set [24] was 8.
Take `CCc1ccc(C2c3[nH]c4ccccc4c(=O)c3CN2c2ncc(-c3ccccn3)cn2)o1` (centres undefined): the Ratio IC50 in [24] worked out at 4. In data set [2], half-maximal inhibition (IC50) required 0.53 nM.
For `CCc1ccc([C@@H]2c3[nH]c4ccccc4c3C[C@@H]3C(=O)N(C)CC(=O)N23)o1`, the Ratio IC50 is 9 in [7] and > 79 in data set [11]. In data set [8], the Stability entry is recorded as “Stable”. In addition, the IC50 in data set [10] was > 20000 nM; in data set [12], > 20000 nM; in data set [13], 119 nM; in data set [15], > 1000 nM; in data set [18] it was > 10000 nM; in [19], > 20000 nM. Further, the IC50 in data set [23] was 12.7 nM. Further, in data set [14], the inhibition was found to be 98.4%. Also, the EC50 in data set [16] turned out to be 725 nM. Also, the percent relaxation entry in [17] is “Dose-dependent effect”.
As to `CN1CC(=O)N2[C@H](c3ccc4c(c3)OCO4)c3[nH]c4ccccc4c3C[C@@H]2C1=O`, the IC50 in [4], in data set [5], in data set [6], in [10], in data set [12] and in data set [19] was > 10000 nM in each case. The IC50 in data set [20] is > 10000 nM. The EC50 in [16] turned out to be 78 nM.
Regarding `CCc1ccc([C@@H]2c3[nH]c4ccccc4c3C[C@H]3C(=O)N(CC)C(=O)N23)o1`, the Ratio IC50 in data set [3] is > 1000; in data set [7] it was > 342; in data set [9] it was > 1000; in data set [11] it was 43; in data set [21], > 1000; in data set [22], > 1000. The IC50 in data set [4] was > 3000 nM; in [5], > 3000 nM; in [6], > 3000 nM; in data set [10], > 20000 nM; in data set [12], > 20000 nM; in [13], > 1000 nM. In addition, the IC50 in data set [15] is 127 nM; in data set [18], > 10000 nM; in data set [19] it was > 20000 nM; in data set [20] it was > 3000 nM; in [23] it was 2.92 nM. Further, the Stability result in data set [8] is “Stable”. Further, the inhibition in data set [14] is 99.5%. Further, the half-maximal effective concentration (EC50) in [16] turned out to be 63 nM. Further, the percent relaxation result in data set [17] is “Dose-dependent effect”.
`COc1ccc(CNc2nc(N3CCC[C@H]3CO)ncc2C(=O)NCc2ncccn2)cc1Cl`: the Ratio Ki in data set [1] stood at 1000.
